Measured values reported in ChEMBL document CHEMBL3813699, “Structure-Activity Relationships of a Diverse Class of Halogenated Phenazines That Targets Persistent, Antibiotic-Tolerant Bacterial Biofilms and Mycobacterium tuberculosis” (J Med Chem, 2016).
≈ marks a conversion by molar mass, not a printed value. Calls of active or inactive are those of the source. The rule behind the calls is not given here.

Key:
[1] = tested on: Staphylococcus epidermidis; test: Antibacterial activity against methicillin-resistant Staphylococcus epidermidis ATCC 35984 incubated for 16 to 18 hrs by broth microdilution method; assay type: functional
Staphylococcus aureus [2] = test: Antibacterial activity against methicillin-resistant Staphylococcus aureus clinical isolate 2 incubated for 16 hrs by broth microdilution method; assay type: functional; settings: isolate 2, 16 h
[3] = tested on: Staphylococcus epidermidis; test: Antibacterial activity against Staphylococcus epidermidis ATCC 12228 incubated for 16 to 18 hrs by broth microdilution method; assay type: functional
Enterococcus faecium [4] = test: Antibiofilm activity against […]-resistant Enterococcus faecium ATCC 700221 assessed as biofilm eradication incubated for 24 hrs by CBD assay; assay type: functional; settings: for MBC: Enterococcus faecium, ATCC 700221, 24 h
Method in brief: (§1)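 Calgary Biofilm Device: pegs inoculated with mid-log culture diluted 1,000-fold in TSB + 0.5% glucose, 24 h 37 °C; washed pegs challenged with 2-fold dilutions 24 h 37 °C; pegs moved to fresh TSBG 24 h; MBEC = lowest concentration leaving no turbidity; 2–6 independent experiments.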

[5] = tested on: Mycobacterium tuberculosis; test: Antibacterial activity against Mycobacterium tuberculosis H37Ra ATCC 25177 after 7 days by two-fold serial dilution method; assay type: functional; settings: H37Ra ATCC 25177, 168 h
[6] = Aqueous solubility of compound in media after 16 hrs; assay type: physicochemical
[7] = Dissociation constant, pKa of compound; assay type: physicochemical
Staphylococcus aureus [8] = test: Antibacterial activity against methicillin-resistant Staphylococcus aureus BAA-44 incubated for 16 to 18 hrs by broth microdilution method; assay type: functional
Staphylococcus aureus [9] = test: Antibacterial activity against methicillin-resistant Staphylococcus aureus clinical isolate 2 incubated for 16 to 18 hrs by broth microdilution method; assay type: functional
HeLa [10] = test: Cytotoxicity against human HeLa cells after 24 hrs by LDH release assay; assay type: cell-based
Method in brief: (§2)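 HeLa in DMEM + 10% FBS, 37 °C 5% CO2, at 70–80% confluence treated with 25, 50, 100 µM for 24 h; DMSO vehicle; Triton X-100 2% v/v max-LDH control, medium-only negative; supernatant with LDH reaction mix 30 min room temperature, stopped, absorbance 490 nm.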

[11] = tested on: Staphylococcus epidermidis; test: Antibacterial activity against methicillin-resistant Staphylococcus epidermidis ATCC 35984 assessed as biofilm eradication incubated for 24 hrs by CBD assay; assay type: functional; settings: for MBC: Staphylococcus epidermidis, ATCC 35984, 24 h; method in brief: as §1
Staphylococcus aureus [12] = test: Antibacterial activity against methicillin-resistant Staphylococcus aureus BAA-1707 incubated for 16 to 18 hrs by broth microdilution method; assay type: functional
Enterococcus faecium [13] = test: Antibacterial activity against vancomycin-resistant Enterococcus faecium ATCC 700221 incubated for 16 to 18 hrs by broth microdilution method; assay type: functional
[14] = Induction of hemolysis in human RBC at 200 uM incubated for 1 hr; assay type: cell-based, Erythrocyte; settings: red blood cells, read-out: Activity
Method in brief: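 Human RBCs (EDTA), washed three times in Tris-buffered saline pH 7.2; 2% hRBC with compound at final 200 µM, 1 h 37 °C; supernatant OD405; % hemolysis relative to DMSO (0%) and Triton X (100%).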

[15] = Metal chelating activity assessed as soluble Cu2+-compound complex formation by UV-vis spectroscopic analysis; assay type: physicochemical
Method in brief: (§3)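 UV-vis monitoring after adding 0.5 equivalents CuSO4 or ammonium iron(II) sulfate to stirred 10 mM ligand in DMSO; Cu stoichiometry from free ligand remaining after 2 h room-temperature stirring with varying CuSO4 in methanol, filtered, redissolved in DMSO, A440 against calibration curve.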

[16] = Metal chelating activity assessed as soluble Fe2+-compound complex formation by UV-vis spectroscopic analysis; assay type: physicochemical; method in brief: as §3
Staphylococcus aureus [17] = test: Antibiofilm activity against methicillin-resistant Staphylococcus aureus isolate 2 assessed as biofilm eradication incubated for 24 hrs by CBD assay; assay type: functional; settings: for MBC: Staphylococcus aureus, isolate 2, 24 h; method in brief: as §1
Staphylococcus aureus [18] = test: Antibacterial activity against methicillin-resistant Staphylococcus aureus clinical isolate 2 incubated for 16 hrs by broth microdilution method in presence of Cu2+; assay type: functional; settings: isolate 2, 16 h
Staphylococcus aureus [19] = test: Ratio of MIC for methicillin-resistant Staphylococcus aureus clinical isolate 2 in absence and presence of Cu2+; assay type: functional
Staphylococcus aureus [20] = test: Antibacterial activity against methicillin-resistant Staphylococcus aureus clinical isolate 2 incubated for 16 hrs by broth microdilution method in presence of Fe2+; assay type: functional; settings: isolate 2, 16 h
Staphylococcus aureus [21] = test: Ratio of MIC for methicillin-resistant Staphylococcus aureus clinical isolate 2 in absence and presence of tiron; assay type: functional; design: scale not given here
Staphylococcus aureus [22] = test: Antibacterial activity against methicillin-resistant Staphylococcus aureus clinical isolate 2 incubated for 16 hrs by broth microdilution method in presence of tiron; assay type: functional; settings: isolate 2, 16 h
[23] = tested on: Staphylococcus epidermidis; test: Antibiofilm activity against methicillin-resistant Staphylococcus epidermidis ATCC 35984 assessed as biofilm eradication at 0.1 to 10 uM incubated for 24 hrs by live/dead staining-based fluorescence microscopic analysis; assay type: functional, organism-based
Method in brief: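 MRSE 35984 mid-log culture diluted 1:1,000, biofilm grown 24 h at 37 °C on glass dish, saline wash, treated in fresh media 0.1, 1, 10 µM for 24 h at 37 °C; DMSO negative control; Live/Dead stain 15 min dark, paraformaldehyde fixed, fluorescence microscopy.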

HeLa [24] = test: Cytotoxicity against human HeLa cells assessed as induction of cell death at 100 uM after 24 hrs by LDH release assay; assay type: cell-based; method in brief: as §2
HeLa [25] = test: Cytotoxicity against human HeLa cells assessed as cell death at 50 uM after 24 hrs by LDH release assay; assay type: cell-based; method in brief: as §2
[26] = tested on: Staphylococcus epidermidis; test: Antibiofilm activity against methicillin-resistant Staphylococcus epidermidis ATCC 35984 assessed as reduction in persister cells level within biofilms MBEC incubated for 24 hrs by CBD assay; assay type: functional; design: scale not given: the % may be the effect or the level left
Method in brief: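 After CBD challenge and recovery, pegs sonicated 30 min in PBS and plated to count viable biofilm cells (CFU/mL) at and below MBEC.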

Staphylococcus aureus [27] = test: Antibiofilm activity against methicillin-resistant Staphylococcus aureus BAA-44 assessed as biofilm eradication incubated for 24 hrs by CBD assay; assay type: functional; method in brief: as §1
Staphylococcus aureus [28] = test: Antibacterial activity against Staphylococcus aureus ATCC 25923 incubated for 16 to 20 hrs by broth microdilution method; assay type: functional
[29] = Metal chelating activity assessed as insoluble Cu2+-compound complex formation by UV-vis spectroscopic analysis; assay type: physicochemical; method in brief: as §3
Staphylococcus aureus [30] = test: Antibacterial activity against methicillin-resistant Staphylococcus aureus clinical isolate 2 incubated for 16 hrs by broth microdilution method in presence of thiourea; assay type: functional, organism-based
Staphylococcus aureus [31] = test: Antibacterial activity against methicillin-resistant Staphylococcus aureus clinical isolate 2 incubated for 16 hrs by broth microdilution method in presence of ascorbic acid; assay type: functional, organism-based
[32] = tested on: Staphylococcus epidermidis; test: Antibacterial activity against Staphylococcus epidermidis ATCC 12228 incubated for 16 to 20 hrs by broth microdilution method; assay type: functional
Staphylococcus aureus [33] = test: Antibiofilm activity against methicillin-resistant Staphylococcus aureus BAA-1707 assessed as biofilm eradication incubated for 24 hrs by CBD assay; assay type: functional; settings: for MBC: Staphylococcus aureus, BAA-1707, 24 h; method in brief: as §1
Staphylococcus aureus [34] = test: Antibacterial activity against methicillin-resistant Staphylococcus aureus clinical isolate 2 incubated for 16 hrs by broth microdilution method in presence of MnTBAP; assay type: functional, organism-based

## Oc1ccc(Br)c2nc3cc(Cl)c(Cl)cc3nc12
[1]
  MIC: 1.56 µM (≈ 0.537 µg/mL)
Staphylococcus aureus [2]
  MIC: 0.78 µM (≈ 0.268 µg/mL)
[3]
  MIC: 3.13 µM (≈ 1.08 µg/mL)
Enterococcus faecium [4]
  MBEC: 25 µM
  MBC: 100 µM (≈ 34.4 µg/mL)
[5]
  MIC: 3.13 µM (≈ 1.08 µg/mL)
[6]
  solubility at 16 h: 200 µM (≈ 68.8 µg/mL)
[7]
  pKa: 8.42
Staphylococcus aureus [8]
  MIC: 1.17 µM (≈ 0.402 µg/mL)
Staphylococcus aureus [9]
  MIC: 0.78 µM (≈ 0.268 µg/mL)
HeLa [10]
  IC50: > 100 µM
[11]
  MBEC: 100 µM
  MBC: 37.5 µM (≈ 12.9 µg/mL)
Staphylococcus aureus [12]
  MIC: 0.3 µM (≈ 0.103 µg/mL)
Enterococcus faecium [13]
  MIC: 6.25 µM (≈ 2.15 µg/mL)
[14]
  hemolysis at 1 h, 200 µM: 2.7%

## Cc1ccc2c(Br)cc(Br)c(O)c2n1 [BROQUINALDOL]
[15]
  Activity: Active
[1]
  MIC: 0.3 µM (≈ 0.0951 µg/mL)
[3]
  MIC: 0.78 µM (≈ 0.247 µg/mL)
[16]
  Activity: Active
Staphylococcus aureus [17]
  MBEC: 188 µM
  MBC: 23.5 µM (≈ 7.45 µg/mL)
Enterococcus faecium [4]
  MBEC: 1.5 µM
  MBC: 2 µM (≈ 0.634 µg/mL)
[5]
  MIC: 25 µM (≈ 7.92 µg/mL)
Staphylococcus aureus [8]
  MIC: 0.78 µM (≈ 0.247 µg/mL)
HeLa [10]
  IC50: > 100 µM
[11]
  MBEC: 93.8 µM
  MBC: 9.38 µM (≈ 2.97 µg/mL)
Staphylococcus aureus [12]
  MIC: 0.78 µM (≈ 0.247 µg/mL)
Enterococcus faecium [13]
  MIC: 2.35 µM (≈ 0.745 µg/mL)

## CN(C)[C@@H]1C(O)=C(C(N)=O)C(=O)[C@@]2(O)C(O)=C3C(=O)c4c(O)cccc4[C@@](C)(O)[C@H]3C[C@@H]12 [TETRACYCLINE]
Staphylococcus aureus [18]
  MIC: 1.56 µM
Staphylococcus aureus [2]
  MIC: 1.17 µM (≈ 0.52 µg/mL)
Staphylococcus aureus [19]
  Ratio: <2
Staphylococcus aureus [20]
  MIC: 18.8 µM

## Oc1cccc2cccnc12 [OXYQUINOLINE]
Staphylococcus aureus [18]
  MIC: 3.13 µM
Staphylococcus aureus [2]
  MIC: 6.25 µM (≈ 0.907 µg/mL)
Staphylococcus aureus [21]
  Ratio: 16
Staphylococcus aureus [19]
  Ratio: <2
Staphylococcus aureus [20]
  MIC: 6.25 µM
Staphylococcus aureus [22]
  MIC: > 100 µM

## Oc1c(Br)cc(I)c2nc3cc(Cl)c(Cl)cc3nc12
Staphylococcus aureus [18]
  MIC: 100 µM
[1]
  MIC: 3.13 µM (≈ 1.47 µg/mL)
Staphylococcus aureus [2]
  MIC: 6.25 µM (≈ 2.94 µg/mL)
[3]
  MIC: 0.1 µM (≈ 0.047 µg/mL)
Staphylococcus aureus [17]
  MBEC: 9.38 µM
  MBC: 3.13 µM (≈ 1.47 µg/mL)
Enterococcus faecium [4]
  MBEC: 0.2 µM
  MBC: 0.2 µM (≈ 0.094 µg/mL)
[23]
  Activity: Active
[5]
  MIC: 12.5 µM (≈ 5.87 µg/mL)
[6]
  solubility at 16 h: 200 µM (≈ 94 µg/mL)
HeLa [24]
  Activity: 70%
Staphylococcus aureus [8]
  MIC: 3.13 µM (≈ 1.47 µg/mL)
Staphylococcus aureus [9]
  MIC: 3.13 µM (≈ 1.47 µg/mL)
HeLa [10]
  IC50: > 50 µM
[11]
  MBEC: 2.35 µM
  MBC: 1.56 µM (≈ 0.733 µg/mL)
Staphylococcus aureus [12]
  MIC: 0.3 µM (≈ 0.141 µg/mL)
HeLa [25]
  Activity: Non-toxic
Enterococcus faecium [13]
  MIC: 0.1 µM (≈ 0.047 µg/mL)
[14]
  hemolysis at 1 h, 200 µM: 2.7%
[26]
  Activity: >99.99%

## Oc1c(Br)cc(Br)c2nc3ccccc3nc12
Staphylococcus aureus [27]
  MBEC: 188 µM
Staphylococcus aureus [27]; Staphylococcus aureus, BAA-44, 24 h
  MBC: 62.5 µM (≈ 22.1 µg/mL)
Staphylococcus aureus [18]
  MIC: 75 µM
Staphylococcus aureus [28]
  MIC: 0.78 µM (≈ 0.276 µg/mL)
[29]
  Activity: Active
[16]
  Activity: Active
Staphylococcus aureus [17]
  MBEC: 93.8 µM
  MBC: 15.6 µM (≈ 5.52 µg/mL)
[5]
  MIC: 25 µM (≈ 8.85 µg/mL)
Staphylococcus aureus [30]
  Activity: Active
Staphylococcus aureus [31]
  Activity: Active
Staphylococcus aureus [20]
  MIC: 3.13 µM
[32]
  MIC: 0.27 µg/mL (≈ 0.763 µM)
Staphylococcus aureus [33]
  MBEC: 375 µM
  MBC: 62.5 µM (≈ 22.1 µg/mL)
HeLa [10]
  IC50: > 100 µM
[11]
  MBEC: 250 µM
  MBC: 23.5 µM (≈ 8.32 µg/mL)
Enterococcus faecium [13]
  MIC: 6.25 µM (≈ 2.21 µg/mL)
[14]
  hemolysis at 1 h, 200 µM: ≤ 1%
Staphylococcus aureus [34]
  Activity: Active

## Oc1c(Br)cc(Br)c2nc3cc(Cl)c(Cl)cc3nc12
[1]
  MIC: 0.3 µM (≈ 0.127 µg/mL)
[3]
  MIC: 0.08 µM (≈ 0.0338 µg/mL)
Enterococcus faecium [4]
  MBEC: 0.39 µM
  MBC: 0.39 µM (≈ 0.165 µg/mL)
[5]
  MIC: 6.25 µM (≈ 2.64 µg/mL)
Staphylococcus aureus [33]
  MBEC: 12.5 µM
  MBC: 6.25 µM (≈ 2.64 µg/mL)
Staphylococcus aureus [8]
  MIC: 50 µM (≈ 21.1 µg/mL)
HeLa [10]
  IC50: > 100 µM
Staphylococcus aureus [12]
  MIC: 25 µM (≈ 10.6 µg/mL)
Enterococcus faecium [13]
  MIC: 0.39 µM (≈ 0.165 µg/mL)
[14]
  hemolysis at 1 h, 200 µM: ≤ 1%
[26]
  Activity: >99.99%
